Results: ChEMBL document CHEMBL3608281, “Synthesis and biological evaluation of novel 3,9-substituted β-carboline derivatives as anticancer agents” (Bioorg Med Chem Lett, 2015)

Columns and labels:
HL-60 = test: Cytotoxicity against human HL60 cells incubated for 48 hrs by MTT assay; assay type: functional, cell-based; details: HL-60, 48 h
Outline: (§1)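 Human tumour lines (HL-60 leukemia, Hep3B liver, H460 lung, A498 renal, COLO205 colon, 2774 and SK-OV-3 ovarian) and normal Detroit 551 skin fibroblasts were exposed to a range of concentrations for 48 h. IC50 is the concentration giving 50% proliferation inhibition, as the mean of three independent determinations.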

[1] = Cytotoxicity against human Hep3B cells incubated for 48 hrs by MTT assay; assay type: functional, cell-based, Hep 3B2; outline: as §1
[2] = Cytotoxicity against human H460 cells incubated for 48 hrs by MTT assay; assay type: functional, cell-based; details: NCI-H460, 48 h; outline: as §1
A498 = test: Cytotoxicity against human A498 cells incubated for 48 hrs by MTT assay; assay type: functional, cell-based; details: A498, 48 h
COLO 205 = test: Cytotoxicity against human COLO205 cells incubated for 48 hrs by MTT assay; assay type: functional, cell-based; details: COLO 205, 48 h; outline: as §1
[3] = Cytotoxicity against human 2774 cells incubated for 48 hrs by MTT assay; assay type: functional, cell-based; outline: as §1
SK-OV-3 = test: Cytotoxicity against human SKOV3 cells incubated for 48 hrs by MTT assay; assay type: functional, cell-based; details: SK-OV-3, 48 h; outline: as §1
Detroit 551 = test: Cytotoxicity against human Detroit 551 cells incubated for 48 hrs by MTT assay; assay type: cell-based; details: Detroit 551, 48 h; outline: as §1
MCF7 = test: Cytotoxicity against human MCF7 cells; assay type: functional, cell-based

Compound	IC50 (HL-60) [µM]	IC50 [1] [µM]	IC50 [2] [µM]	IC50 (A498) [µM]	IC50 (COLO 205) [µM]	IC50 [3] [µM]	IC50 (SK-OV-3) [µM]	IC50 (Detroit 551) [µM]	IC50 (MCF7) [µM]
CCOC(=O)c1cc2c3ccccc3n(Cc3ccc(OC)cc3)c2cn1	39	50	50	38.5	36.9	> 100	> 100	50	–
CCOC(=O)c1cc2c3ccccc3n(Cc3ccccc3)c2cn1	> 100	> 100	> 100	48.2	> 100	26.8	3	50	–
O=C(O)c1cc2c3ccccc3n(Cc3ccc(F)cc3)c2cn1	–	–	–	7.6	33.5	23.5	27.7	–	–
CCOC(=O)c1cc2c3ccccc3n(Cc3ccncc3)c2cn1	–	–	–	> 100	> 100	> 100	> 100	–	–
CCOC(=O)c1cc2c3ccccc3n(Cc3ccccc3OC)c2cn1	3.9	8.9	> 100	41.3	> 100	> 100	> 100	> 100	–
CCOC(=O)c1cc2c(cn1)[nH]c1ccccc12	> 100	> 100	> 100	> 100	> 100	> 100	> 100	> 100	–
O=C(O)c1cc2c3ccccc3nc-2c[nH]1	75	75	70.5	> 100	49.6	> 100	> 100	> 100	–
CCOC(=O)c1cc2c3ccccc3n(Cc3cc(OC)cc(OC)c3)c2cn1	> 100	> 100	> 100	> 100	> 100	> 100	24.4	> 100	–
CCOC(=O)c1cc2c3ccccc3n(Cc3ccc(Cl)cc3)c2cn1	> 100	> 100	> 100	> 100	> 100	16.4	2.9	> 100	–
OCc1ccc2c(c1)c1ccccc1n2Cc1ccc(Cl)nc1	–	–	–	–	–	–	–	–	20
